Data reported in ChEMBL document CHEMBL1140174, “A copper(I)-catalyzed 1,2,3-triazole azide-alkyne click compound is a potent inhibitor of a multidrug-resistant HIV-1 protease variant” (J Med Chem, 2008).
Calls of active or inactive are those of the source. No cut-off for these calls is given here.

Experiments:
[1] = tested on: Human immunodeficiency virus 1; assay: Antiviral activity against wild type HIV1 in human SupT1 cells assessed as inhibition of viral replication measured at 6 days postinfection by p24 ELISA assay; assay type: functional, organism-based; conditions: Human immunodeficiency virus 1, SUP-T1, 144 h
How it was run: (§1)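 SupT1 cells (RPMI 1640, 10% FCS, 2mM L-glutamine, penicillin/streptomycin) infected with 10–100ng/mL p24 of virus at 37°C, washed, then cultured ± inhibitor at 1–4000 nM. Supernatant sampled every second day with media and inhibitor replenished. p24 measured by ELISA at 6 days post-infection, expressed as percentage of untreated cells; EC50 by nonlinear regression.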

[2] = tested on: Human immunodeficiency virus 1; assay: Antiviral activity against wild type HIV1 in human SupT1 cells assessed as viral LTR-driven luciferase activity using TZM-bl cells; assay type: functional, organism-based; conditions: Human immunodeficiency virus 1, SUP-T1
How it was run: (§2)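 SupT1 cells infected at MOI 0.001–0.005 and cultured with inhibitor at 1–4000 nM. On day 5–6, cell-free supernatant transferred to 10^4 TZM-bl cells carrying an HIV-1 LTR-driven luciferase reporter. Luciferase read by luminescence after 48 h. EC50 from nonlinear regression.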

[3] = tested on: Human immunodeficiency virus 1; assay: Antiviral activity against multidrug-resistant HIV1 with protease V82A, M46I, F53L, V77I, L24I, L63P mutation in human SupT1 cells assessed as viral LTR-driven luciferase activity using TZM-bl cells; assay type: functional, organism-based; conditions: Human immunodeficiency virus 1, SUP-T1; how it was run: as §2
Protease = Protease (Human immunodeficiency virus 1, UniProt Q9YQ12); assay: Inhibition of wild type HIV1 protease
Protease, sequence (Q9YQ12 whole entry): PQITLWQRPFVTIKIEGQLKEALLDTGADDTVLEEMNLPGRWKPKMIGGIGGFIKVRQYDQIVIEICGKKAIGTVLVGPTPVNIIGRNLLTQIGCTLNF
How it was run: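 Purified HIV-1 protease (expression and purification described in earlier work) is preincubated with inhibitor in 25mM MES pH 5.6, 200mM NaCl, 5% glycerol, 1mM DTT in a prewarmed plate. Final concentrations: 25nM protease, 30µM fluorogenic anthranilyl substrate H-2992, 0.001–600µM inhibitor. Cleavage is read as fluorescence intensity. IC50 comes from nonlinear regression of initial velocities against inhibitor concentration, and Ki is calculated with the Cheng-Prusoff equation.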

[4] = tested on: Human immunodeficiency virus 1; assay: Antiviral activity against multidrug-resistant HIV1 with protease V82A, M46I, […], V77I, L24I, L63P mutation in human SubT1 cells assessed as inhibition of viral replication at 250 nM measured at 6 days postinfection by p24 ELISA assay relative to control; assay type: functional
How it was run: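 SupT1 cells (RPMI 1640, 10% fetal calf serum, 2mM L-glutamine, penicillin/streptomycin) infected with 10–100ng/mL p24 of SupT1-grown virus at 37°C, washed, then resuspended in medium with or without inhibitor (1–4000 nM range). Supernatant sampled every second day with medium and inhibitor replenished. p24 quantified by ELISA 6 days post infection, expressed as percentage of untreated cells.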

[5] = tested on: Human immunodeficiency virus 1; assay: Antiviral activity against wild type HIV1 in human SubT1 cells assessed as inhibition of viral replication at 250 nM measured at 6 days postinfection by p24 ELISA assay; assay type: functional, organism-based
How it was run: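 SupT1 cells (RPMI 1640, 10% fetal calf serum) were infected with wild-type HIV-1 (10–100ng/mL p24) at 37°C, washed, then cultured with inhibitor at 1–4000 nM. Every second day supernatant was sampled and medium plus inhibitor replaced. p24 was measured by ELISA 6 days post-infection and expressed as a percentage of untreated cells (relative p24).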

[6] = tested on: Human immunodeficiency virus 1; assay: Antiviral activity against multidrug-resistant HIV1 with protease V82A, M46I, F53L, V77I, L24I, L63P mutation in human SupT1 cells assessed as inhibition of viral replication measured at 6 days postinfection by p24 ELISA assay; assay type: functional, organism-based; conditions: Human immunodeficiency virus 1, SUP-T1, 144 h; how it was run: as §1
[7] = Inhibition of multidrug-resistant HIV1 protease with V82A, M46I, F53L, V77I, L24I, L63P mutation; design: species or system Human immunodeficiency virus 1
How it was run: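 Fluorogenic cleavage assay with purified protease in 25mM MES pH 5.6, 200mM NaCl, 5% glycerol, 1mM DTT. Final concentrations 25nM enzyme, 30μM anthranilyl substrate H-2992, inhibitor 0.001–600μM. Reaction started by adding substrate in a prewarmed plate, read by fluorescence. IC50 by nonlinear regression of initial velocities; Ki from Cheng-Prusoff.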

SMILES	EC50 [1]	EC50 [2]	EC50 [3]	IC50 (Protease)	Ki (Protease)	fold change (FC) [4]	Activity [5]	EC50 [6]	IC50 [7]	Ki [7]
CC(C)[C@H](NC(=O)[C@H](C)NC(=O)OCc1ccccc1)C(=O)N[C@@H](Cc1ccccc1)[C@@H](O)[C@H](O)[C@H](Cc1ccccc1)NC(=O)[C@@H](NC(=O)[C@H](C)NC(=O)OCc1ccccc1)C(C)C	46 nM	92 nM	–	–	–	–	–	–	–	–
COc1ccc(S(=O)(=O)N(CC(C)C)C[C@@H](O)[C@H](Cc2ccccc2)n2cc(COC(=O)N[C@H]3c4ccccc4C[C@H]3O)nn2)cc1	30 nM	86 nM	260 nM	6 nM	2.7 nM	20	Active	55 nM	15.7 nM	7.1 nM
